Assay outcomes from PubChem.
Sampled rows, rich in hits. Any-hit rate of the full collection: about 2.2%.
FLuc act counter = FLuc activators, initial screening, artefact control for FLuc-dependent activation tests, biochemical, ATPlite luminescence. ATPlite luciferase biochemical, 10 min; 0 = ATP-free wells, 1 = DMSO control. Luciferin 4-monooxygenase (Photinus pyralis), P08659. activation factor at 10 µM. 200,000 tested, under 10 active;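 active = luciferase activation factor, scaled between plate controls, of at least 2 with compound at 10 µM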
Target sequence (P08659 whole entry, looked up): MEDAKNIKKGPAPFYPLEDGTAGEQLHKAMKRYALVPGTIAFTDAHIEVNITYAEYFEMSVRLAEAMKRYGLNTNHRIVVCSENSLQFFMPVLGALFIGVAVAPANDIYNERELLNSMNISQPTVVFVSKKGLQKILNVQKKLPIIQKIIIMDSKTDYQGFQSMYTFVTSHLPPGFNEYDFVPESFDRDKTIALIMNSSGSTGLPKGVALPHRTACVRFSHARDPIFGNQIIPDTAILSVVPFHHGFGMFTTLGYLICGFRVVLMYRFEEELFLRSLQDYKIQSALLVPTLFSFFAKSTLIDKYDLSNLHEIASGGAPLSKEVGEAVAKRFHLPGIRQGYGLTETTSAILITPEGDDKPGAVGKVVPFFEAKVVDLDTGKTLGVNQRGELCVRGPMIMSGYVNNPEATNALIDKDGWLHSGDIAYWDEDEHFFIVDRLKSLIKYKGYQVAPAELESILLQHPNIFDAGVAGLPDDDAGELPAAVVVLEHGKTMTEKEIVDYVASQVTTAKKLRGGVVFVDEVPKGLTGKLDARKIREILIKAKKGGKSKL
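Assay system: Luciferase/luciferin reagent mix; Medium: PBS as buffer for the ATP substrate; Dosing: test compounds dosed from 2 mM stocks in 100% DMSO; Times: 10 min, room temperature; Signal: luminescence from luciferase reaction; Read-out: luciferase activation; Controls: No-ATP low control, compound-free enzyme-plus-ATP high control.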
APP 5'UTR act = activators of APP 5'UTR luciferase reporter, primary screen, SH-SY5Y cells; SH-SY5Y APP 5'UTR luciferase reporter, luminescence; zero percent = DMSO vehicle wells; activation, % at 2 µM; hit rate 1% among 190,000;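 active = activation above a set limit, based on mean plus 3 SD of controls, cut at about 140% in these data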
C8 TRAIL sens = viability loss with TRAIL in NB7+C8 cells, primary screen, TRAIL sensitizer project, cell-based, ATPlite luminescence | inhibition (viability loss, TRAIL sensitization), % at 10 µM | hit rate 1% among 360,000 | AID 624354, 2012;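 active = compounds causing at least 50% loss of cell viability in the single-dose screen, relative to plate controls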
FLuc inh counter = firefly luciferase enzyme inhibitors, primary screen, artefact control for luciferase-based inhibitor screens, biochemical, luminescence, ATPLite; hit rate 1.5% among 200,000; 10 min; Luciferin 4-monooxygenase (Photinus pyralis), P08659; inhibition, % at 10 µM;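 active = inhibition above about 50% when tested at 10 µM, limit read from the data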
PPC-1+TRAIL kill = compounds killing PPC-1 cancer cells with TRAIL present, primary screen, TRAIL potentiator project, ATPLite luminescence, uHTS | cell killing (% activity), % at 4 µM or 5 µM | hit rate 0.41% among 220,000 | AID 1443, 2008 | PPC-1 cells + TRAIL, ATPLite viability luminescence;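 active = cell killing above 50% in the first pass at 4 µM, then a duplicate retest at 5 µM averaging 50% or more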
NF-kB neuron act = activators of NF-kB expression in neurons, primary screen, cell-based, HTS. human neuronal cells, NF-kB reporter expression; active compounds read high. fold change at 12.5 µM. hit rate 1.6% among 190,000. AID 1239, 2008; in the data active = fold change above about 3.3
Numbers stand for hits; n = inactive; x = not tested or not shown.

SMILES	FLuc act counter	APP 5'UTR act	C8 TRAIL sens	FLuc inh counter	PPC-1+TRAIL kill	NF-kB neuron act
Cc1ccc(-c2nn(CC(=O)NCc3cc(-c4nn(C)c(=O)c5ccccc45)ccc3C)c(=O)c3ccccc23)cc1	n	n	62.5	n	n	n
CCOC(=O)[C@]12CCCC=C1N(Cc1ccco1)C(=O)[C@H](CC(=O)NCCC(C)C)C2	x	x	n	x	x	x
CC(C)C[C@H](NC(=O)c1nc[nH]c1C(=O)N[C@@H](CC(C)C)C(=O)OCc1ccccc1)C(=O)OCc1ccccc1	x	x	52	x	x	x
Cc1cc(/C=c2\sc3nc4ccccc4n3c2=O)c(C)n1-c1ccc(C(=O)O)cc1	n	n	n	n	n	n
CCN=C1NN=C(c2cc(C)n(CCc3ccccc3)c2C)CS1	n	n	n	n	n	n
Cc1cc(N/C=C/C(=O)c2cccs2)ccc1F	n	178	n	80	n	7.6
C#CCOCCOCCOCCNc1nc(N2CCN(C(=O)CCCCCCCCCCNC(=O)Cn3cc(C[C@@H](C)O)nn3)CC2)nc(N2CCN(C(=O)CCCCCCCCCCNC(=O)[C@H](CCCCN)n3cc(C[C@@H](C)CC)nn3)CC2)n1	x	x	86	x	x	x
CCOC(=O)c1sc(=NC(=O)c2ccccc2)n(C)c1C	n	180	n	68	n	6.7
CC[C@H](C)[C@@H](CNC)NC[C@@H](Cc1ccc(O)cc1)NCC(C)(C)C	x	x	n	x	x	x
CC(=O)Nc1cc(-c2ccc(C(=O)N3CCOCC3)cc2)cn2c(-c3ccc(S(C)(=O)=O)cc3)cnc12	x	x	n	x	x	x
COCCN(CCOC)C(=O)c1c[nH]c2ccc(S(=O)(=O)N(C)c3ccc(F)cc3)cc2c1=O	n	n	n	n	n	n
NC(=O)N/N=C/c1sc(N2CCCCC2)nc1-c1cccs1	x	x	n	x	x	x
Cc1ccc(NC(=O)CSc2nnc(-c3ccccc3Br)o2)cc1C	n	n	n	n	n	n
COc1cc(NC(=O)c2ccc(-c3ccc(F)c(F)c3)c3ccoc23)cc(OC)c1OC	x	x	n	x	x	x
Cc1c(-c2nc(N)nc(Nc3ccccc3F)n2)oc2ccccc12	n	176.2	n	n	n	5.8
NC(=O)c1ccc(=O)n(Cc2ccc(Cl)cc2Cl)c1	x	x	n	x	x	x
CC1CCc2c(sc(NC(=O)c3ccccc3C(=O)O)c2C#N)C1 (centres undefined)	n	n	n	76.7	n	n
COc1cccc(NC(=O)n2ncc3c(C)cccc32)c1	x	x	53.3	x	x	x
Cc1ccc([C@@]2(OC(=O)c3ccccc3)C(=O)N(C(=O)OC(C)(C)C)c3ccccc32)cc1	x	x	n	x	x	x
ClN=C1C=CC=CC1=NCl	x	x	n	x	x	x
Cc1ccc(C(=O)COC(=O)c2ccc3c(c2)C(=O)N(c2cccc4ncccc24)C3=O)cc1	n	n	51.2	n	n	n
COc1ccc(-n2c(C)cc(C(=O)CCl)c2C)cc1	n	n	n	n	n	3.9
Cc1cc(F)cc(-c2cc(C(=O)NCc3ccco3)[nH]n2)c1	x	x	n	x	x	x
Cc1ccc2ccccc2c1C(O)c1ncc(-c2ccccc2Cl)[nH]1 (centres undefined)	x	x	n	x	x	x
Cc1ccc(S(=O)(=O)N2[C@H](CC(=O)c3ccc(F)cc3)OC[C@@H]2C)cc1	x	x	n	x	x	x
SMILES	FLuc act counter	APP 5'UTR act	C8 TRAIL sens	FLuc inh counter	PPC-1+TRAIL kill	NF-kB neuron act
COCC(=O)Nc1c(C(=O)Nc2ccc3c(c2)OCO3)oc2ccccc12	x	x	n	x	x	x
Cc1cc2nc(-c3ccc(SCC(=O)NC(C)C)nc3)[nH]c2cc1C	n	n	x	51	n	n
C/C(=N\Nc1nc2ccccc2[nH]1)c1cc2ccccc2o1	n	n	59	78	n	n
C/C(=N\Nc1nc2ccccc2[nH]1)c1ccccn1	x	x	58	x	x	x
Cc1occc1C(=O)NNC(=O)c1ccccc1C(=O)O	n	181	n	n	n	n
COc1cc(Cl)c(NC2=CC(=O)C(=O)c3ccccc32)c(OC)c1	x	x	87	x	x	x
O=C(NCc1c(Cl)cccc1Cl)c1[nH]c(C(F)(F)F)nc1-c1ccccc1	x	x	n	x	x	x
CCN1/C(=C/c2ccc3cc(C)ccc3[n+]2CC)Sc2ccccc21	n	n	n	n	66.3	n
C/C(=N\OC(=O)c1ccc(Cl)c(Cl)c1)c1sc(C)nc1C	n	n	n	n	n	n
CCOC(=O)C1=C[C@@H](C(C)(C)C)N(S(=O)(=O)c2ccccc2C)[C@H]1c1ccc(Cl)cc1	x	x	n	x	x	x
CC(=O)Nc1ccc(-c2ccnc3c2CC(C(=O)NCCC(F)(F)F)O3)cc1 (centres undefined)	x	x	n	x	x	x
Cc1cc(C(=O)Nc2ccc3c(c2)OCCO3)c(C)o1	n	n	n	54.5	n	4.63
CCOC(=O)N1CCN(Cc2ccccn2)CC1	n	n	n	n	n	n
Cc1ccn2c(NC(=O)c3ccccc3)c(-c3ccccc3)nc2c1	x	x	n	x	x	x
COC(=O)[C@]12CCCCC=C1N(CCC1=CCCCC1)C(=O)[C@H](CC(=O)N1CCCCC1)C2	x	x	n	x	x	x
Clc1cnc(N/N=C/c2ccco2)c(Cl)c1	n	154.9	n	n	n	4.2
Cc1ccc(N=C2NC(=O)/C(=C/c3cccnc3)S2)c(C)c1	x	x	n	x	n	x
Cc1ccc(C(=O)n2nnc3ccccc32)cc1	x	n	x	x	x	x
CCOC(=O)c1cnc(-n2nc(C)cc2C)nc1NC1CCCC1	x	x	n	x	n	x
COc1ccc(NC(=O)C2=Cc3cccc(OC)c3OC2)cc1	n	n	n	55	n	n
NC(=O)c1c(NC(=O)c2cc3ccccc3o2)sc2c1CCC2	n	n	50	66	n	n
COc1nc(C)ccc1-c1noc(-c2ccccn2)n1	n	n	n	68.7	n	4.22
CC1(C(=O)Nc2ccc(Cl)c(Cl)c2)CCN1C(=O)Cc1cccc2ccccc12 (centres undefined)	x	x	n	x	x	x
N/C(=N\OC(=O)CCC1CCCC1)c1ccccc1	n	n	n	88	n	n
Oc1c(-c2cc(-c3ccco3)[nH]n2)ccc2ccccc12	n	n	n	n	n	8.72
SMILES	FLuc act counter	APP 5'UTR act	C8 TRAIL sens	FLuc inh counter	PPC-1+TRAIL kill	NF-kB neuron act
CCCC(=O)Nc1nc2ccc(C(=O)OCC)cc2s1	n	n	n	n	n	n
O=Nc1ccc(NOC(=O)c2ccccc2)cc1	n	n	n	90	n	n
O=c1c2ccccc2cnn1-c1ccc2ccccc2c1	n	168	51	64	n	3.4
CC(C)Nc1ncnc2c1cnn2-c1ccc(Cl)cc1	n	154.6	56.9	63.9	n	n
COCCn1c(C)cc(C(=O)COC(=O)c2ccc[nH]c2=O)c1C	n	n	n	84	n	n
Cc1cnc(NC(=O)c2c(O)c3cccc4c3n(c2=O)CCC4)s1	n	n	x	n	n	n
Cc1cc(C(=O)CSc2cccc[n+]2[O-])c(C)n1-c1ccc(Br)cc1	n	n	x	n	n	n
CC(C)C(=O)Nc1ccc(NC(=O)c2cc3ccccc3o2)cc1	n	n	n	n	n	n
COc1ccccc1NCC(=O)N/N=C/c1c(O)ccc2ccccc12	x	x	n	x	x	x
COc1ccc(C(=O)COC(=O)c2cccs2)cc1	x	x	n	x	x	x
